Numbering of substitutions follows the chain as printed.
What was measured:
Vrg4 = target: T1, Vrg4 (Saccharomyces cerevisiae, UniProt P40107); assay type: biochemical; conditions: internal substrate; 0.5 μM 3H-GMP outside
T1 sequence (P40107 1-337): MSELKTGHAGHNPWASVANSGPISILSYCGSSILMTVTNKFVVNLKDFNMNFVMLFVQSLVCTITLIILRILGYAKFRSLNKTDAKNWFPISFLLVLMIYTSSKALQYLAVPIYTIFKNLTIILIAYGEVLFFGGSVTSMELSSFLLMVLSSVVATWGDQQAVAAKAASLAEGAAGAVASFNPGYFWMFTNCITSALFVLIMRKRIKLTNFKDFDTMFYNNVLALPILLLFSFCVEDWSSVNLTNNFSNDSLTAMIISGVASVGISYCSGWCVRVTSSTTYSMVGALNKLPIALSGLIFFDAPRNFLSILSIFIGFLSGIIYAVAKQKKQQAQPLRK
Procedure, shortened: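 Yeast Vrg4-GFP-His was galactose-induced, IMAC-purified in DDM, and then in DM reconstituted by dilution into yeast polar lipid vesicles at 80:1 lipid:protein and dialysed. Internal substrate was loaded by six freeze-thaw cycles and 0.4 μm extrusion. 4 μg protein was added to 50 μl of 20 mM Hepes pH 7.5, 50 mM KCl, 2 mM MgSO4 with 0.5 μM 3H-GMP. Samples were filtered, washed with cold water and scintillation-counted. ≥4 repeats, mean ± S.D.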

wild type Vrg4 = target: T2, wild type Vrg4 (Saccharomyces cerevisiae, UniProt P40107); assay: Competition / IC50 of 3H-GMP uptake into wild type Vrg4 proteoliposomes; assay type: biochemical; conditions: competition assay, n=4
T2 sequence (P40107 1-337): T1 sequence (P40107 1-337)

Vrg4 Tyr114Phe (Y114F) = target: T3, Vrg4 Tyr114Phe (Y114F) (Saccharomyces cerevisiae, UniProt P40107, Y114F); assay: IC50 curves, Vrg4 Tyr114Phe variant proteoliposomes; assay type: biochemical; conditions: Tyr114Phe versus wild type
T3 sequence (P40107 1-337 Y114F): T1 sequence (P40107 1-337) with Y114F
Procedure, shortened: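 Wild-type or mutant Vrg4 was purified in DM and reconstituted at 80:1 lipid:protein into yeast polar lipid proteoliposomes. Reconstituted protein was matched by SDS-PAGE densitometry. Liposomes were substrate-loaded by freeze-thaw and extrusion. Uptake was started by adding 4 μg protein equivalent to 50 μl buffer (20 mM Hepes pH 7.5, 50 mM KCl, 2 mM MgSO4) with 0.5 μM 3H-GMP, then filtered and counted. IC50 from curves, mean of three independent experiments, s.d.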

[1] = target: GDP-mannose transporter Vrg4 (Saccharomyces cerevisiae) (UniProt P40107); assay: crystal structure

Compound | Competition of transport (recognition by the binding site) (wild type Vrg4) | other results
Nc1ncnc2c1ncn2[C@@H]1O[C@H](COP(=O)(O)O)[C@@H](O)[C@H]1O [AMP, adenine monophosphate] |  | Transport driven by substance inside the liposome (Vrg4): poor transport
Nc1ccn([C@@H]2O[C@H](COP(=O)(O)O)[C@@H](O)[C@H]2O)c(=O)n1 [CMP, cytosine monophosphate] |  | Transport driven by substance inside the liposome (Vrg4): no significant transport
Nc1nc2c(ncn2[C@@H]2O[C@H](COP(=O)(O)OP(=O)(O)O[C@H]3O[C@H](CO)[C@@H](O)[C@H](O)[C@@H]3O)[C@@H](O)[C@H]2O)c(=O)[nH]1 [GDP-M, GDP-mannose] | most effective competitors of transport | Affinity relative to wild type (Vrg4 Tyr114Phe (Y114F)): reduced the affinity
Nc1nc2c(ncn2[C@@H]2O[C@H](COP(=O)(O)O)[C@@H](O)[C@H]2O)c(=O)[nH]1 [GMP, guanine monophosphate] | most effective competitors of transport | Affinity relative to wild type (Vrg4 Tyr114Phe (Y114F)): reduced the affinity
Nc1nc2c(ncn2[C@@H]2O[C@H](COP(=O)(O)OP(=O)(O)OP(=O)(O)O)[C@@H](O)[C@H]2O)c(=O)[nH]1 [GTP] |  | Transport driven by substance inside the liposome (Vrg4): cannot be driven
O=P(O)(O)OP(=O)(O)O [Pyrophosphate] | cannot inhibit | 
Nc1nc2c(ncn2[C@@H]2O[C@@H]3COP(=O)(O)O[C@H]3[C@H]2O)c(=O)[nH]1 [cyclic GMP] | very poorly recognised | 
Nc1nc2c(ncn2[C@@H]2O[C@H](CO)[C@@H](O)[C@H]2O)c(=O)[nH]1 [guanosine] | very poorly recognised | 
GDP-mannose transporter Vrg4 (from UniProt P40107 1-337) (natural protein) |  | stoichiometry N [1]: 2

Second part, led by results:

Competition of transport (recognition by the binding site) (wild type Vrg4) | Compound | other results
can also compete | C[C@@H]1O[C@H](OP(=O)(O)OP(=O)(O)OC[C@H]2O[C@@H](n3cnc4c(=O)[nH]c(N)nc43)[C@H](O)[C@@H]2O)[C@@H](O)[C@H](O)[C@@H]1O [GDP-F, GDP-fucose] | 
can also compete | Nc1nc2c(ncn2[C@@H]2O[C@H](COP(=O)(O)OP(=O)(O)O)[C@@H](O)[C@H]2O)c(=O)[nH]1 [GDP] | 
can also compete | Nc1nc2c(ncn2[C@@H]2O[C@H](COP(=O)(O)OP(=O)(O)O[C@H]3O[C@H](CO)[C@@H](O)[C@H](O)[C@H]3O)[C@@H](O)[C@H]2O)c(=O)[nH]1 [GTP-G, GDP-glucose] | 

From publication PMC5701743 (Nature, 2017)
